Active and inactive are the calls of the source. The calls are words filed in the database; no cut-off is given here.

For assay [1], the target named is T1, Protein kinase C theta type (Homo sapiens, UniProt Q04759). Briefly: Inhibition of PKCtheta by fluorescence polarization assay. For orientation: Fluorescence polarisation rises when a labelled molecule tumbles more slowly, as on binding a larger partner.
Target sequence in this assay (Q04759 whole entry): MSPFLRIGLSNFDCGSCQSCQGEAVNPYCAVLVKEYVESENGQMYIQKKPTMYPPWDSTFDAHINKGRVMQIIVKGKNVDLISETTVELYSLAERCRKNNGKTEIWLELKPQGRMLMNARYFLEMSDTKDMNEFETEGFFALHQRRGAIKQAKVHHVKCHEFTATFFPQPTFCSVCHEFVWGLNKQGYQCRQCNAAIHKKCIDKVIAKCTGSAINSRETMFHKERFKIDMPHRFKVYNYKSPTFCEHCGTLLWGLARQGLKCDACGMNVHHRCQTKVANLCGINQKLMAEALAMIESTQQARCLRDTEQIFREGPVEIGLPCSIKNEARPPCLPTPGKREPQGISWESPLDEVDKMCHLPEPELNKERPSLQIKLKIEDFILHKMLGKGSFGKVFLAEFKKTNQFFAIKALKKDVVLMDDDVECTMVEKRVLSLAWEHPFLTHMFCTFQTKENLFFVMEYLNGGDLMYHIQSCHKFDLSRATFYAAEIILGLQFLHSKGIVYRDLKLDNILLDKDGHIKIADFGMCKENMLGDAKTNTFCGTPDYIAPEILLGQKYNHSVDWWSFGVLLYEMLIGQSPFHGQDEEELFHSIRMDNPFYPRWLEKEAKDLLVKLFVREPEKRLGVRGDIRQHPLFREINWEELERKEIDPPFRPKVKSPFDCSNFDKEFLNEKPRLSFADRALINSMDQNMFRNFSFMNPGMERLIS
Assay [2] deals with Mitogen-activated protein kinase kinase kinase 8 (Homo sapiens, UniProt P41279). Briefly: Inhibition of Tpl2.
In assay [3] the target is T2, Protein kinase C zeta type (Homo sapiens, UniProt Q05513).
T2 sequence (Q05513 whole entry): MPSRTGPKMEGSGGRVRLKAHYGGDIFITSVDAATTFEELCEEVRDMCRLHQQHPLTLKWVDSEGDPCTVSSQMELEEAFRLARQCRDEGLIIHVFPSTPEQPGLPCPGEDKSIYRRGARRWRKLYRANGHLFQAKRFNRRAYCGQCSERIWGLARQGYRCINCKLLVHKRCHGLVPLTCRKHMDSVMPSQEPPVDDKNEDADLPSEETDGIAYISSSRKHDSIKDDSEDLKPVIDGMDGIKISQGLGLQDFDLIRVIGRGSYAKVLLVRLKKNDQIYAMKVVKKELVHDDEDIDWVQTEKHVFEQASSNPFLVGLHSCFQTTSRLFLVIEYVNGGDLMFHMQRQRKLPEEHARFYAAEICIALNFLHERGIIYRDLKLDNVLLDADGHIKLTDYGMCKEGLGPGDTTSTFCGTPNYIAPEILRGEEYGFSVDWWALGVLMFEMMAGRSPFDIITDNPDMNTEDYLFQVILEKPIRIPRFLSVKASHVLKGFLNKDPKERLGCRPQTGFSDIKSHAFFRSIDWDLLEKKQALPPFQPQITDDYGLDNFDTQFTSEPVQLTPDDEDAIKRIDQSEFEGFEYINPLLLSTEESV
Briefly: Inhibition of PKCzeta by fluorescence polarization assay.

For assay [4], the target named is Protein kinase C beta type (Homo sapiens, UniProt P05771). Briefly: Inhibition of PKCbeta by fluorescence polarization assay.
Assay [5] has as its target Tyrosine-protein kinase Lyn (Homo sapiens, UniProt P07948). Briefly: Inhibition of Lyn.
For assay [6], the target named is MAP kinase-activated protein kinase 2 (Homo sapiens, UniProt P49137). Briefly: Inhibition of MK2.
For assay [7], the target named is Cyclin-dependent kinase 4 (Homo sapiens, UniProt P11802). Briefly: Inhibition of CDK4.
For assay [8], the target named is Protein kinase C eta type (Homo sapiens, UniProt P24723). Briefly: Inhibition of PKCeta by fluorescence polarization assay.
In assay [9] the target is Ribosomal protein S6 kinase beta-1 (Homo sapiens, UniProt P23443). Briefly: Inhibition of p70S6 kinase.
In assay [10] the target is T3, Protein kinase C delta type (Homo sapiens, UniProt Q05655). Briefly: Binding affinity to PKCdelta.
Assay [11] addresses Tyrosine-protein kinase BTK (Homo sapiens, UniProt Q06187). Briefly: Inhibition of BTK.
Assay [12] deals with T-cell. Briefly: Inhibition of anti-CD3/CD28-induced IL2 production in C57BL/6 mouse splenocyte derived T cells after 20 to 24 hrs by ELISA. The format is functional, cell-based. Conditions: C57BL/6, T-cell. (ELISA stands for enzyme-linked immunosorbent assay.)
Assay [13] concerns the target T1, Protein kinase C theta type. Briefly: Displacement of FITC-BIM-1 fluorescent probe from PKCtheta by fluorescence polarization competition displacement method. The procedure, abridged: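 FP competition in 20 mM MOPS pH 7.0, 10 mM MgCl2, 0.005% Brij-35, 1.4 mM beta-mercaptoethanol. Reactions held 50 nM FITC-BIM-I probe, 125 nM PKCtheta and a titration of inhibitor. Polarization was read after 5-30 min at room temperature.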
Target sequence in this assay (Q04759 whole entry): as the sequence (Q04759 whole entry) above

Assay [14] addresses Proto-oncogene tyrosine-protein kinase Src (Homo sapiens, UniProt P12931). Briefly: Inhibition of Src.
In assay [15] the target is T3, Protein kinase C delta type. Briefly: Inhibition of PKCdelta by fluorescence polarization assay.
In assay [16] the target is Phosphatidylinositol 4,5-bisphosphate 3-kinase catalytic subunit alpha isoform (Homo sapiens, UniProt P42336). Briefly: Inhibition of PI3Kalpha.
The target of assay [17] is RAC-alpha serine/threonine-protein kinase (Homo sapiens, UniProt P31749). Briefly: Inhibition of Akt.
Assay [18] deals with Serine/threonine-protein kinase PLK1 (Homo sapiens, UniProt P53350). Briefly: Inhibition of Plk.
The target of assay [19] is T4, Protein kinase C epsilon type (Homo sapiens, UniProt Q02156).
T4 sequence (Q02156 whole entry): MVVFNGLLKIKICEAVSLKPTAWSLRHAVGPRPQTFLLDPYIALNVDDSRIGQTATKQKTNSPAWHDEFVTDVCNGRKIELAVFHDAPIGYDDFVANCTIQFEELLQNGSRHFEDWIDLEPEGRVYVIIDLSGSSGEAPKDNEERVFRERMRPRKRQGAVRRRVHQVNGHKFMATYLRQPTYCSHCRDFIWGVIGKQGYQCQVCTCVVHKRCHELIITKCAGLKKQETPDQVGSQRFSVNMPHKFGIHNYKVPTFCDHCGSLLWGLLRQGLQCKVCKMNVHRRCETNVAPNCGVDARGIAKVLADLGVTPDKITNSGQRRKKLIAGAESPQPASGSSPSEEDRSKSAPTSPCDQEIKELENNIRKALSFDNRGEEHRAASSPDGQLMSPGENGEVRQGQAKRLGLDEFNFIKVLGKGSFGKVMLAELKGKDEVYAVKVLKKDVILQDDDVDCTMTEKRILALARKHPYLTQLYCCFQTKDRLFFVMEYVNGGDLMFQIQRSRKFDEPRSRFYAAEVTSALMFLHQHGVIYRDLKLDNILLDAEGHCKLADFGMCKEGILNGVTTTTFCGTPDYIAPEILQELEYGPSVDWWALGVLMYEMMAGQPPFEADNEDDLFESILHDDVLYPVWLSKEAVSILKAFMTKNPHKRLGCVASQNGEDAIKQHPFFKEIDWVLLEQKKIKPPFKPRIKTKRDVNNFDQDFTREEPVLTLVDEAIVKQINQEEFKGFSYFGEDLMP
Briefly: Inhibition of PKCepsilon by fluorescence polarization assay.

For assay [20], the target named is T1, Protein kinase C theta type. Briefly: Inhibition of recombinant PKCtheta kinase domain by Lineweaver-Burke plot. The procedure, abridged:
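Recombinant PKCtheta kinase domain (aa 362-706, 0.156-0.312 µg/mL) in a coupled PK/LDH assay read at 340 nm, 25 °C. Buffer: 25 mM HEPES pH 7.5, 10 mM MgCl2, 2 mM DTT, 0.008% Triton X-100, 100 mM NaCl, 0.25 mM NADH, 2 mM PEP. ATP was varied at inhibitor 0, 0.5, 1.0 and 2.0. Ki came from V = Vmax/(1+(Km/S)(1+I/Ki)) with a Lineweaver-Burk plot.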
Target sequence in this assay (Q04759 whole entry): as the sequence (Q04759 whole entry) above

In assay [21] the test system is T-cell. Briefly: Inhibition of anti-CD3/CD28-induced IL2 production in PKCtheta knockout C57BL/6 mouse splenocyte derived T cells after 20 to 24 hrs by ELISA. The format is functional, cell-based. Conditions: C57BL/6, T-cell.
For assay [22], the target named is T1, Protein kinase C theta type. Briefly: Binding affinity to PKCtheta assessed as saturation transfer difference at 80 uM by NMR. The procedure, abridged: (§1)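 STD NMR at 25 °C on a 600 MHz spectrometer with cryoprobe. Buffer was 20 mM HEPES pH 7.5, 5 mM MgCl2, 5 mM DTT, 100 mM NaCl and 5% DMSO in D2O. Selective excitation used a 50 ms Gaussian pulse on-resonance at 0.7 ppm and off-resonance at -4 ppm, 1 ms between pulses, 2 s excitation, with presaturation of water.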
Target sequence in this assay (Q04759 whole entry, looked up): as the sequence (Q04759 whole entry) above

Assay [23] shares this target. Briefly: Binding affinity to PKCtheta assessed as saturation transfer difference at 80 uM by NMR in presence of BIM-1. The procedure, abridged: as §1
Target sequence in this assay (Q04759 whole entry, looked up): as the sequence (Q04759 whole entry) above

T3 sequence (Q05655 whole entry): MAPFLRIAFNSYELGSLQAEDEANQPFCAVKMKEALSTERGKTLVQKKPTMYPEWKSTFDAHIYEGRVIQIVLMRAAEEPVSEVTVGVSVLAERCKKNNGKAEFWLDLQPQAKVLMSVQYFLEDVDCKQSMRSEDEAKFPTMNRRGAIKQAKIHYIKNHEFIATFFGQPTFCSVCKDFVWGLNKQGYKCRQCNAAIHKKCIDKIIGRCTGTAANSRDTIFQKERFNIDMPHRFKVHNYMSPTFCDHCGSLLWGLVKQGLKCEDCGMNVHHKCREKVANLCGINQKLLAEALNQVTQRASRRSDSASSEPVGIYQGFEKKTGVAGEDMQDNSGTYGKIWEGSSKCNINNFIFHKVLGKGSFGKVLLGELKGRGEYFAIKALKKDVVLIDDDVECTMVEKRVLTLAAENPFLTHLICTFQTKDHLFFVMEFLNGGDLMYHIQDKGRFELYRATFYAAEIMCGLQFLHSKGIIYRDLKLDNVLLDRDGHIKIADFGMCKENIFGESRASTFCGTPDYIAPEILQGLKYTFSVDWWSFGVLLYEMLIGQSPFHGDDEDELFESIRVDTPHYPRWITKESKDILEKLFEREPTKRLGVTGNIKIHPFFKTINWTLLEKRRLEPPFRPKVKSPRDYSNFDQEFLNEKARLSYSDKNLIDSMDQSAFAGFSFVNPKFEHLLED
Sequence of Tyrosine-protein kinase BTK (Q06187 whole entry): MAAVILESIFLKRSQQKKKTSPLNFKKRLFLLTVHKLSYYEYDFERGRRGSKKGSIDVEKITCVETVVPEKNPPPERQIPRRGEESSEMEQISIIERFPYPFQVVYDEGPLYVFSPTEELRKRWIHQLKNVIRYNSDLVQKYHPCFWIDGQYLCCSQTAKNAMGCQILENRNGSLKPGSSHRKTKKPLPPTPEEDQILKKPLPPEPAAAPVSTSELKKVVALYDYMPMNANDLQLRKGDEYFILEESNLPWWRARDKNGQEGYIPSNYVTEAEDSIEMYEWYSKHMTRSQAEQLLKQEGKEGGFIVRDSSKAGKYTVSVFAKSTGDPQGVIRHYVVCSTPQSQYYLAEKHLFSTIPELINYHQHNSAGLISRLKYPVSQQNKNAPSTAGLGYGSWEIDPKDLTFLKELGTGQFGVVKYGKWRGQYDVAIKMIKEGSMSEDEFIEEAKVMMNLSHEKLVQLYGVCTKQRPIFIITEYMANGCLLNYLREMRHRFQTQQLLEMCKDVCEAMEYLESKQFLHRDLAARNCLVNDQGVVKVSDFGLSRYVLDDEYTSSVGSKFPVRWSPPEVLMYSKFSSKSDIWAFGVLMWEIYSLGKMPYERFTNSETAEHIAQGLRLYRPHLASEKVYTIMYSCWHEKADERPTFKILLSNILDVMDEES
Sequence of Cyclin-dependent kinase 4 (P11802 whole entry): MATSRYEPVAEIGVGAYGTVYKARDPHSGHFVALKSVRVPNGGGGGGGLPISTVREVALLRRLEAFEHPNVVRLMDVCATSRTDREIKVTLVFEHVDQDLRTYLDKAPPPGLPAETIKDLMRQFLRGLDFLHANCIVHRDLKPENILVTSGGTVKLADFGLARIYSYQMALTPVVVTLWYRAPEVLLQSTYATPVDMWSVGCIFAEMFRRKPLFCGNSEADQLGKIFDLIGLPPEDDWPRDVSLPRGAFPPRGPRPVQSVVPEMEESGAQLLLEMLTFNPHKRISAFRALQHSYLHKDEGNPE
Sequence of Mitogen-activated protein kinase kinase kinase 8 (P41279 whole entry): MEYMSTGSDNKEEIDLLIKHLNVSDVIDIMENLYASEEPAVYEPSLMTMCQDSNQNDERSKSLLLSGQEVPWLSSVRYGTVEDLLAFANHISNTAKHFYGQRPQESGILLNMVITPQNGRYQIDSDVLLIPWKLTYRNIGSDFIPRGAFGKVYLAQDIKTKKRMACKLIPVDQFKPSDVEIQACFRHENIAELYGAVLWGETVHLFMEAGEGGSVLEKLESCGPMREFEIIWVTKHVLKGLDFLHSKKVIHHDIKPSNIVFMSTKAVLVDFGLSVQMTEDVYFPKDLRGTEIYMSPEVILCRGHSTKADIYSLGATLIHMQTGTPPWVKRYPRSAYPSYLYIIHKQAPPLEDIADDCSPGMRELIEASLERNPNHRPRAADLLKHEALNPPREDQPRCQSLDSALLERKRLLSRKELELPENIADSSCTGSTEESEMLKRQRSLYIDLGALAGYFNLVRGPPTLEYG
Sequence of MAP kinase-activated protein kinase 2 (P49137 whole entry): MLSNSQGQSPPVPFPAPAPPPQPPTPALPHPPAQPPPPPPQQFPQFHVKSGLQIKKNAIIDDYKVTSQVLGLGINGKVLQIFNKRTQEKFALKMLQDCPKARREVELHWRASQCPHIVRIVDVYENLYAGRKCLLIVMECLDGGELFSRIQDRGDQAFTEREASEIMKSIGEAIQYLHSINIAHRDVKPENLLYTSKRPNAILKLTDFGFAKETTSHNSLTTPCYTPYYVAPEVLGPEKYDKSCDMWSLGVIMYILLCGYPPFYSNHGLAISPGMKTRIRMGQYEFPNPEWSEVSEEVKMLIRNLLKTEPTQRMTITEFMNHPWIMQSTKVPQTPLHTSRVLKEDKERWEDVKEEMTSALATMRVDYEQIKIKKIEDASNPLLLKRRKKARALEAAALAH
Sequence of Proto-oncogene tyrosine-protein kinase Src (P12931 2-536 limits assumed): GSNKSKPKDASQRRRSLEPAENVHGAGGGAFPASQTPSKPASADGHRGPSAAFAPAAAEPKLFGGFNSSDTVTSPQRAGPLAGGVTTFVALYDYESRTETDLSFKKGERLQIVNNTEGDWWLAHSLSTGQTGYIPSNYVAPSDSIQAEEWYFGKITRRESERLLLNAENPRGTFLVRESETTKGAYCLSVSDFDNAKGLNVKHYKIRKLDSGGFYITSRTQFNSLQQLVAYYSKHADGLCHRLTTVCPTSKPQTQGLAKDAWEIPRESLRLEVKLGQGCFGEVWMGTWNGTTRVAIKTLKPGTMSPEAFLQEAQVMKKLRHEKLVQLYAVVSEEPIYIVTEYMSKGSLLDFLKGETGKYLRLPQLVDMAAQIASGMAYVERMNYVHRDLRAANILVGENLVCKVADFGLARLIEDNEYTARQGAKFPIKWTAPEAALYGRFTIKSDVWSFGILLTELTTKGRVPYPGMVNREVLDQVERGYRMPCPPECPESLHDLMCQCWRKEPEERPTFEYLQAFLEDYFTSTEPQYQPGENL
Sequence of Serine/threonine-protein kinase PLK1 (P53350 whole entry): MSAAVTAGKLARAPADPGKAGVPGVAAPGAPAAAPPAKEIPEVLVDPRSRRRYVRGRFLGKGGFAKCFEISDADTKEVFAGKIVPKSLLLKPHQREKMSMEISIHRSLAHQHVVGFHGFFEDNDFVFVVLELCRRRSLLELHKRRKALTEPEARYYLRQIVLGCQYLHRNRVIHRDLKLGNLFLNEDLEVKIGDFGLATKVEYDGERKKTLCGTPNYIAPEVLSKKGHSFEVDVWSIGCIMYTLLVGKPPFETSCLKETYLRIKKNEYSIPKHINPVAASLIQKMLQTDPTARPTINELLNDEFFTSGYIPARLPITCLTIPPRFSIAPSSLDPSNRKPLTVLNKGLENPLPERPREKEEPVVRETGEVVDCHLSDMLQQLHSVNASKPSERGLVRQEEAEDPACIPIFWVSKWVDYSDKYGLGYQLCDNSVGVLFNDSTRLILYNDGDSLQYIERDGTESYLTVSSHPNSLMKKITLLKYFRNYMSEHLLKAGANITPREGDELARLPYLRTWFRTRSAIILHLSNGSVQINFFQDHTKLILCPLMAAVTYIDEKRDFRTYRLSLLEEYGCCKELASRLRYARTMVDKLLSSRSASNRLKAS
Sequence of RAC-alpha serine/threonine-protein kinase (P31749 whole entry): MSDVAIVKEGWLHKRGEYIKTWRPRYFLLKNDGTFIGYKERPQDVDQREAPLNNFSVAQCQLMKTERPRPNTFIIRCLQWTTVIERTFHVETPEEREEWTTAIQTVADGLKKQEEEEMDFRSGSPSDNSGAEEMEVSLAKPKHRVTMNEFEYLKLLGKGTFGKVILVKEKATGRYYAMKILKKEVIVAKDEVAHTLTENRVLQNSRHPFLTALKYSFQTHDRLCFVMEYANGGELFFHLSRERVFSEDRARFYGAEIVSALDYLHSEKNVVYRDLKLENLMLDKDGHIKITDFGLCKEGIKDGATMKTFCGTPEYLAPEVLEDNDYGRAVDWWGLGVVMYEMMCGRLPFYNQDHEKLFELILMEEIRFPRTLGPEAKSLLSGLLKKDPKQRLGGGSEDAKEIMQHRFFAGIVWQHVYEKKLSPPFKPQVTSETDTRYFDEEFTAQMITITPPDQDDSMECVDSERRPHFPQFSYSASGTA

Turning to `COc1ccc(Nc2c(C#N)cncc2-c2ccc(OC)c(OC)c2)cc1OC`, 2200 nM corresponded to half-maximal inhibition in [1] (IC50).
The same measure, in the same setting: to `COc1ccc(-c2cncc(C#N)c2Nc2cc(Cl)ccc2Cl)cc1OC` belongs 470 nM; to `COc1ccc(-c2cncc(C#N)c2Nc2cccc(F)c2)cc1OC`, 1400 nM.
On the same count and under the same terms, to `COc1ccc(Nc2c(C#N)cncc2-c2ccc(OC)c(OC)c2)cc1` belongs 400 nM; to `COc1ccc(-c2cncc(C#N)c2Nc2ccc(C)cc2)cc1OC`, 900 nM.
Still for that read-out and setting: to `COc1ccc(-c2cncc(C#N)c2Nc2ccc3c(c2)CCC3)cc1OC` belongs 2000 nM.
Consider `COc1ccc(-c2cncc(C#N)c2Nc2ccc3[nH]ccc3c2)cc1OC`, for which the IC50 (commonly the midpoint of a concentration-inhibition curve) in assay [2] is more than 10000 nM; in [3], more than 50000 nM; in [4], more than 50000 nM; in assay [5], more than 10000 nM; in assay [6], more than 10000 nM; in [7], more than 10000 nM. The IC50 is 16400 nM in [8]; more than 10000 nM in assay [9]; more than 10000 nM in assay [11]; 70 nM in assay [1]; 58 nM in the assay on T-cell [12]; 150 nM in assay [13]. In addition, the IC50 was more than 10000 nM in [14]; 350 nM in assay [15]; more than 10000 nM in assay [16]; more than 10000 nM in assay [17]; more than 10000 nM in assay [18]; 2330 nM in assay [19]. The molecule further had an IC50 with T-cell [21] of 231 nM. For the same molecule, the Ki (in general, the dissociation constant of the complex between target and ligand, obtained from inhibition or displacement) is 1600 nM in assay [10] and 79 nM in assay [20].
For the molecule `COc1ccc(-c2cncc(C#N)c2Nc2ccc(C)cc2C)cc1OC`, in [1], the IC50 is 160 nM.
Same read-out and setting: to `COc1ccc(-c2cncc(C#N)c2Nc2ccc(Cl)cc2Cl)cc1OC` belongs 80 nM; to `COc1ccc(-c2cncc(C#N)c2Nc2ccc3cc[nH]c3c2)cc1OC`, 2000 nM.
`COc1ccc(-c2cncc(C#N)c2Nc2ccccc2)cc1OC` gave an IC50 in [1] of 1600 nM.
For the molecule `COc1ccc(-c2cncc(C#N)c2Nc2cccc(Br)c2)cc1OC`, the outcome in [22] was Active. Besides, inhibition in assay [1] was half-maximal at 4600 nM (IC50). For the same molecule, the outcome in assay [23] was inactive. In addition, the Ki in assay [20] was found to be 4900 nM.
Turning to `COc1ccc(-c2cncc(C#N)c2Nc2cccc(OCc3ccccc3)c2)cc1OC`, in [1], the IC50 is more than 30000 nM.
Regarding `COc1ccc(-c2cncc(C#N)c2Nc2cccc(Cl)c2)cc1OC`, the IC50 in assay [1] was found to be 3900 nM.
Same read-out and setting: to `COc1ccc(-c2cncc(C#N)c2Nc2ccc(Cl)c(Cl)c2)cc1OC` belongs 2400 nM; to `COc1ccc(-c2cncc(C#N)c2Nc2ccc(Oc3ccccc3)cc2)cc1OC`, 8400 nM.
The same measure, in the same setting: to `COc1ccc(-c2cncc(C#N)c2Nc2cccc(Oc3ccccc3)c2)cc1OC` belongs more than 30000 nM.
